Measurements taken from ChEMBL document CHEMBL4251738, “A BODIPY-Tagged Phosphono Peptide as Activity-Based Probe for Human Leukocyte Elastase” (ACS Med Chem Lett, 2018).
Activity calls are given as the source filed them. The rule behind the calls is not given here.

Tests used:
[1] = target: Cathepsin B (Homo sapiens) (UniProt P07858); assay: Inhibition of human cathepsin B assessed as product formation at 1 uM using Z-Arg-Arg-pNA as substrate incubated over 60 mins by spectrophotometric method
Summary of the method: (§1)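 Single-point test at 1 μM inhibitor, run in duplicate. Product formation was followed over 60 min. More than 90% product formation after 60 min was scored as no inhibition.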

[2] = target: T1, Neutrophil elastase (Homo sapiens) (UniProt P08246); assay: Irreversible inhibition of human leukocyte elastase assessed as ratio of Kinact to Ki using MeO-Suc-Ala-Ala-Pro-Val-pNA as substrate incubated over 60 mins by spectrophotometric method
T1 sequence (whole entry): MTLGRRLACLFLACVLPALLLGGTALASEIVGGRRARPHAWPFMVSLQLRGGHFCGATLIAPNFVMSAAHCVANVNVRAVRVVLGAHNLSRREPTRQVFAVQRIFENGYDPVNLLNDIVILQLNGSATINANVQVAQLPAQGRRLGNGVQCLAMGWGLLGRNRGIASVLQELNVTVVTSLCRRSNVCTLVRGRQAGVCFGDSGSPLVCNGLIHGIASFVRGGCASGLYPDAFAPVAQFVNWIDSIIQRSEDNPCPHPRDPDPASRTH
Summary of the method: (§2)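 From substrate-consumption progress curves, kobs values (means of duplicates) were plotted against inhibitor concentration. kinac/Ki was derived by linear regression as kinac/Ki = kobs/[I](1 + [S]/Km) + d, where d is an offset. SEM is from that regression.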

[3] = target: T1, Neutrophil elastase (Homo sapiens); assay: Binding affinity to human leukocyte elastase at 2.5 uM incubated for 20 mins followed by HEK cell lysate addition by in gel fluorescence detection based SDS-PAGE analysis
Summary of the method: (§3)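 HLE (600 ng) was incubated with 2.5 μM probe for 20 min. HEK cell lysate (9 μg) was added either before or after that incubation. Lysate alone and HLE alone were run as reference lanes. Samples went on SDS-PAGE, read by in-gel fluorescence and then by Coomassie staining.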

[4] = target: T1, Neutrophil elastase (Homo sapiens); assay: Irreversible inhibition of human leukocyte elastase at 50 nM using MeO-Suc-Ala-Ala-Pro-Val-pNA as substrate incubated for 30 mins followed by substrate addition
[5] = target: Procathepsin L (Homo sapiens) (UniProt P07711); assay: Inhibition of human cathepsin L assessed as product formation at 1 uM using Z-Phe-Arg-pNA as substrate incubated over 60 mins by spectrophotometric method; summary of the method: as §1
Chain of Procathepsin L (Homo sapiens) (P07711 114-333 limits assumed): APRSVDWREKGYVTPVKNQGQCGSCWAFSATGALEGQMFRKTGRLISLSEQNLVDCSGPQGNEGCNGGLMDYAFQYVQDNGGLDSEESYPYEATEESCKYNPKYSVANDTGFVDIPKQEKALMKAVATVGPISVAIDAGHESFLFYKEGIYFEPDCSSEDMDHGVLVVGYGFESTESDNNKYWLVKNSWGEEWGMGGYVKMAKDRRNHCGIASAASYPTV

[6] = target: T1, Neutrophil elastase (Homo sapiens); assay: Binding affinity to human leukocyte elastase at 2.5 uM incubated for 20 mins post HEK cell lysate addition by in gel fluorescence detection based SDS-PAGE analysis; summary of the method: as §3
[7] = target: T2, Pancreatic elastase (Sus scrofa) (UniProt P08419+P00772); assay: Inhibition of porcine pancreatic elastase assessed as ratio of Kinact to Ki using MeO-Suc-Ala-Ala-Pro-Val-pNA as substrate incubated over 60 mins by spectrophotometric method; format: protein assay; summary of the method: as §2
[8] = target: T1, Neutrophil elastase (Homo sapiens); assay: Binding affinity to human leukocyte elastase at 160 ng after 20 mins by in gel fluorescence detection based SDS-PAGE analysis
Summary of the method: (§4)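 Varying amounts of HLE were incubated with 2.5 μM fluorescent probe and then run on SDS-PAGE. Labeled HLE was read by in-gel fluorescence as bands at about 29 kDa. The same gel was then stained with Coomassie.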

[9] = species: Bos taurus; assay: Inhibition of bovine trypsin assessed as product formation at 1 uM using Suc-Ala-Ala-Pro-Arg-pNA as substrate incubated over 60 mins by spectrophotometric method; summary of the method: as §1
[10] = target: Coagulation factor X (Bos taurus) (UniProt P00743); assay: Inhibition of bovine factor 10a assessed as product formation at 1 uM using Boc-Ile-Glu-Gly-Arg-AMC as substrate incubated over 60 mins by fluorimetric method; summary of the method: as §1
Chain of Coagulation factor X (Bos taurus) (P00743 41-180 limits assumed): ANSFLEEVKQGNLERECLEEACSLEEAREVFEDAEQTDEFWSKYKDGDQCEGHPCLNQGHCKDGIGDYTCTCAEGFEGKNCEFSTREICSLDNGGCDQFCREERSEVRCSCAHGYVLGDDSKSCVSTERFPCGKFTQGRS
Chain of Coagulation factor X (Bos taurus) (P00743 234-492 limits assumed): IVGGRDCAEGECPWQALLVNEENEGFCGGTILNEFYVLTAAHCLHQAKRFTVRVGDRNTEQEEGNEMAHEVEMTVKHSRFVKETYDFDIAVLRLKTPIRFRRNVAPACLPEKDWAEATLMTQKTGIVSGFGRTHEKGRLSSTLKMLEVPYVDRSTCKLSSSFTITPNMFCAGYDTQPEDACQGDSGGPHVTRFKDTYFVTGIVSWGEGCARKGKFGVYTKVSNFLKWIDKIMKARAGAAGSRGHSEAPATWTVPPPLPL

[11] = target: T1, Neutrophil elastase (Homo sapiens); assay: Binding affinity to human leukocyte elastase at 2.5 uM incubated for 20 mins followed by HEK cell lysate addition by Coomassie brilliant blue G-250 staining based assay; summary of the method: as §3
[12] = target: T1, Neutrophil elastase (Homo sapiens); assay: Binding affinity to human leukocyte elastase at 2.5 uM incubated for 20 mins post HEK cell lysate addition by Coomassie brilliant blue G-250 staining based assay; summary of the method: as §3
[13] = target: T1, Neutrophil elastase (Homo sapiens); assay: Binding affinity to human leukocyte elastase at 2.5 uM after 20 mins by Coomassie brilliant blue G-250 staining based assay; summary of the method: as §4
[14] = target: T1, Neutrophil elastase (Homo sapiens); assay: Inhibition of human leukocyte elastase at 2.5 uM preincubated with sivelestat for 5 mins followed by compound addition measured after 20 mins in presence of sivelestat by in gel fluorescence detection based SDS-PAGE analysis
Summary of the method: (§5)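 It was then incubated with 2.5 μM probe. Samples were resolved by SDS-PAGE, read by in-gel fluorescence and then by Coomassie staining.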

[15] = target: Prothrombin (Homo sapiens) (UniProt P00734); assay: Inhibition of human thrombin assessed as product formation at 1 uM using Z-Gly-Gly-Arg-AMC as substrate incubated over 60 mins by fluorimetric method; summary of the method: as §1
[16] = target: T1, Neutrophil elastase (Homo sapiens); assay: Inhibition of human leukocyte elastase at 2.5 uM preincubated with sivelestat for 5 mins followed by compound addition measured after 20 mins in presence of sivelestat by Coomassie brilliant blue G-250 staining based assay; summary of the method: as §5
[17] = species: Bos taurus; assay: Inhibition of bovine chymotrypsin assessed as ratio of Kinact to Ki using Suc-Ala-Ala-Pro-Phe-pNA as substrate incubated over 60 mins by spectrophotometric method; summary of the method: as §2
[18] = target: T1, Neutrophil elastase (Homo sapiens); assay: Binding affinity to human leukocyte elastase at 2.5 uM after 20 mins by in gel fluorescence detection based SDS-PAGE analysis; summary of the method: as §4
[19] = target: T2, Pancreatic elastase (Sus scrofa); assay: Inhibition of porcine pancreatic elastase assessed as product formation at 1 uM using MeO-Suc-Ala-Ala-Pro-Val-pNA as substrate incubated over 60 mins by spectrophotometric method; format: protein assay; summary of the method: as §1
[20] = target: T1, Neutrophil elastase (Homo sapiens); assay: Irreversible inhibition of human leukocyte elastase assessed as ratio of Kinact to Ki using MeO-Suc-Ala-Ala-Pro-Val-pNA as substrate by spectrophotometric method; conditions: TDE = time-dependent effect; summary of the method: as §2
[21] = species: Bos taurus; assay: Inhibition of bovine chymotrypsin assessed as product formation at 1 uM using Suc-Ala-Ala-Pro-Phe-pNA as substrate incubated over 60 mins by spectrophotometric method; summary of the method: as §1
[22] = target: T1, Neutrophil elastase (Homo sapiens); assay: Irreversible inhibition of human leukocyte elastase at 20 nM using MeO-Suc-Ala-Ala-Pro-Val-pNA as substrate incubated for 30 mins followed by substrate addition

Row | Compound | inhibition [1] [%] | Ratio [2] [M⁻¹ s⁻¹] | inhibition [5] [%] | Ratio [7] [M⁻¹ s⁻¹] | inhibition [9] [%] | inhibition [10] [%] | inhibition [15] [%] | inhibition [20] | inhibition [21] [%] | also measured
1 | CSc1ccc(OP(=O)(Oc2ccc(SC)cc2)[C@@H](NC(=O)[C@@H]2CCCN2C(=O)[C@@H](NC(=O)Cn2cc(-c3ccc(C4=C5C(C)=CC(C)=[N+]5[B-](F)(F)n5c(C)cc(C)c54)cc3)nn2)C(C)C)C(C)C)cc1 | > 90 | 88400 | > 90 | 1440 | > 90 | > 90 | > 90 |  |  | Activity [3]: Active; inhibition [4]: Active; Activity [6]: Active; Activity [8]: Active; Activity [11]: Active; Activity [12]: Active; Activity [13]: Active; inhibition [14]: inactive; inhibition [16]: inactive; Ratio [17]: 565 M⁻¹ s⁻¹; Activity [18]: Active
2 | CSc1ccc(OP(=O)(Oc2ccc(SC)cc2)[C@H](NC(=O)[C@@H]2CCCN2C(=O)[C@@H](NC(=O)OC(C)(C)C)C(C)C)C(C)C)cc1 | > 90 | 1000 | > 90 |  | > 90 | > 90 | > 90 | Tde | > 90 | inhibition [19]: > 90%
3 | CC(C)(C)C(=O)Oc1ccc(S(=O)(=O)Nc2ccccc2C(=O)NCC(=O)O)cc1 |  |  |  |  |  |  |  |  |  | inhibition [2]: Dose-dependent effect
4 | CSc1ccc(OP(=O)(Oc2ccc(SC)cc2)[C@@H](NC(=O)[C@@H]2CCCN2C(=O)[C@@H](NC(=O)OC(C)(C)C)C(C)C)C(C)C)cc1 | > 90 | 399000 | > 90 | 7990 | > 90 | > 90 | > 90 | Tde | > 90 | inhibition [22]: Active
